Legend:
[1] = tested on: Trypanosoma brucei brucei; experiment: Antitrypanosomal activity against Trypanosoma brucei brucei 427 after 48 hrs by alamar blue assay; assay type: functional, organism-based
[2] = tested on: Leishmania major; experiment: Antileishmanial activity against Leishmania major Friedlin promastigotes after 48 hrs by alamar blue assay; assay type: functional, organism-based
How it was run: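 L. major Friedlin promastigotes grown in HOMEM with 10% FBS at 25 °C. Alamar Blue fluorescence assay in 96-well plates. 3–6 independent experiments unless noted.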

[3] = tested on: Leishmania mexicana; experiment: Antileishmanial activity against Leishmania mexicana MNYC/BZ/62/M379 amastigotes after 48 hrs by alamar blue assay; assay type: functional, organism-based
How it was run: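 Axenic L. mexicana MNYC/BZ/62/M379 amastigotes kept at 33 °C under CO2 in Schneider's Drosophila medium with 20% FBS and 0.3% gentamycin. Alamar Blue fluorescence read-out.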

[4] = tested on: HEK293; experiment: Cytotoxicity against HEK293 cells after 16 hrs by alamar blue assay; assay type: cell-based, Homo sapiens
How it was run: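 HEK293T cells grown in DMEM-based medium with 10% newborn bovine serum at 37 °C, 5% CO2. Doubling dilutions of compound added for 16 h, then resazurin added. Fluorescence read at emission 590 nm after a further 24 h.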

[5] = tested on: Trypanosoma brucei brucei; experiment: Antitrypanosomal activity against diminazene-resistant Trypanosoma brucei brucei deltaTbat1-KO after 48 hrs by alamar blue assay; assay type: functional, organism-based
[6] = tested on: Trypanosoma brucei brucei; experiment: Antitrypanosomal activity against multidrug-resistant Trypanosoma brucei brucei B48 after 48 hrs by alamar blue assay; assay type: functional, organism-based; settings: B48, 48 h
[7] = tested on: Trypanosoma evansi; experiment: Antitrypanosomal activity against Trypanosoma evansi ITMAV170475 after 48 hrs by alamar blue assay; assay type: functional, organism-based; settings: ITMAV170475, 48 h
How it was run: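 Culture-adapted T. evansi ITMAV170475 seeded at 1.5 ×10⁵ trypanosomes/ml in HMI9/20% FBS. Exposed to compound for 48 h, then incubated with Alamar Blue for 24 h, all at 37 °C under CO2. Assay validated against hemocytometer cell counts. EC50 from a variable-slope sigmoid fit.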

[8] = Trypanosoma brucei, 427, 48 h, read-out: EC50
[9] = Leishmania major, Friedlin, 48 h, read-out: EC50
[10] = Leishmania mexicana, MNYC/BZ/62/M379, 48 h, read-out: EC50
[11] = Homo sapiens, HEK293, 16 h, read-out: EC50

COc1cc(/C=C/C(=O)CC(=O)/C=C/c2ccc(OC(=O)c3ccccc3)cc2)ccc1OC(=O)c1ccccc1
EC50 [1]: ND(Insoluble) | EC50 [2]: ND(Insoluble) | EC50 [3]: ND(Insoluble) | EC50 ([4]; hek293): ND(Insoluble)

COc1cc(/C=C/C(=O)CC(=O)/C=C/c2ccc(O)cc2)ccc1OC(=O)c1ccccc1
EC50 [1, 8]: 1.2 µM | EC50 [5]: 1.6 µM | EC50 [6]: 4.7 µM | EC50 [2, 9]: 42 µM | EC50 [3, 10]: > 100 µM | EC50 [4, 11]: 370 µM

COc1cc(/C=C/C(=O)CC(=O)/C=C/c2ccc(OCCO)cc2)ccc1O
EC50 [1, 8]: 0.7 µM | EC50 [5]: 0.85 µM | EC50 [6]: 1.1 µM | EC50 [2, 9]: 9.7 µM | EC50 [3, 10]: 32 µM | EC50 [4, 11]: 46 µM

COc1cc(/C=C/C(=O)CC(=O)/C=C/c2ccc(OC(=O)c3ccccc3)cc2)ccc1O
EC50 [1, 8]: 3.7 µM | EC50 [5]: 7.8 µM | EC50 [6]: 7.8 µM | EC50 [2, 9]: 20 µM | EC50 [3, 10]: > 100 µM | EC50 [4, 11]: > 500 µM | EC50 [7]: 2.9 µM

COc1cc(CCC(=O)CC(=O)CCc2ccc(O)cc2)ccc1O [TETRAHYDRODEMETHOXYCURCUMIN]
EC50 [1, 8]: 22 µM | EC50 [5]: 34 µM | EC50 [6]: 18 µM | EC50 [2, 9]: > 100 µM | EC50 [3, 10]: > 50 µM

COc1cc(CCC(=O)CC(O)CCc2ccc(O)c(OC)c2)ccc1O (stereo unspecified) [HEXAHYDROCURCUMIN]
EC50 [1, 8]: 17 µM | EC50 [5]: 38 µM | EC50 [6]: 5.9 µM | EC50 [2, 9]: > 100 µM | EC50 [3, 10]: > 100 µM | EC50 [4, 11]: 370 µM

COc1cc(CCC(=O)CC(=O)CCc2ccc(O)c(O)c2)ccc1O
EC50 [1, 8]: 0.5 µM | EC50 [5]: 0.52 µM | EC50 [6]: 0.43 µM | EC50 [2, 9]: 11 µM | EC50 [3, 10]: 16 µM | EC50 [4, 11]: 130 µM

COc1cc(/C=C/C(=O)CC(=O)/C=C/c2ccc(OC(=O)c3ccccc3)c(OC)c2)ccc1O
EC50 [1, 8]: 3.1 µM | EC50 [5]: 3.8 µM | EC50 [6]: 2.1 µM | EC50 [2, 9]: 9.3 µM | EC50 [3, 10]: 76 µM | EC50 [4, 11]: 94 µM | EC50 [7]: 1.5 µM

COc1cc(/C=C/C(=O)/C=C/CCc2ccc(O)c(OC)c2)ccc1O
EC50 [1, 8]: 0.22 µM | EC50 [5]: 0.22 µM | EC50 [6]: 0.1 µM | EC50 [2, 9]: 2.7 µM | EC50 [3, 10]: 4.6 µM | EC50 [4, 11]: 8.1 µM | EC50 [7]: 0.21 µM

O=C(/C=C/CCc1ccc(O)c(O)c1)CCc1ccc(O)c(O)c1 [DEHYDROHIRSUTANONOL]
EC50 [1, 8]: 2.5 µM | EC50 [5]: 3.2 µM | EC50 [2, 9]: > 100 µM | EC50 [3, 10]: 17 µM | EC50 [4, 11]: 220 µM

COc1cc(/C=C/C(=O)CC(=O)/C=C/c2ccc(OC(C)=O)c(OC)c2)ccc1OC(C)=O
EC50 [1, 8]: 1.6 µM | EC50 [5]: 2.2 µM | EC50 [6]: 1.2 µM | EC50 [2, 9]: 73 µM | EC50 [3, 10]: 34 µM | EC50 [4, 11]: 80 µM

COc1cc(/C=C/C(=O)CC(=O)/C=C/c2ccc(OCCO)c(OC)c2)ccc1O
EC50 [1, 8]: 2.9 µM | EC50 [5]: 2.9 µM | EC50 [6]: 1.8 µM | EC50 [2, 9]: 22 µM | EC50 [3, 10]: 30 µM | EC50 [4, 11]: 25 µM

COc1cc(/C=C/C(=O)CC(=O)/C=C/c2ccc(OC(=O)c3ccccc3)c(OC)c2)ccc1OC(=O)c1ccccc1
EC50 [1]: ND(Insoluble) | EC50 [2]: ND(Insoluble) | EC50 [3]: ND(Insoluble) | EC50 ([4]; hek293): ND(Insoluble)

COc1cc(CCC(=O)CC(=O)CCc2ccc(O)c(OC)c2)ccc1O [TETRAHYDROCURCUMIN]
EC50 [1, 8]: 21 µM | EC50 [5]: 37 µM | EC50 [6]: 12 µM | EC50 [2, 9]: 90 µM | EC50 [3, 10]: 43 µM | EC50 [4, 11]: 120 µM

O=C(/C=C/c1ccc(O)cc1)CC(=O)/C=C/c1ccc(O)cc1 [BISDEMETHOXYCURCUMIN]
EC50 [1, 8]: 7.7 µM | EC50 [5]: 9.5 µM | EC50 [6]: 4.5 µM | EC50 [2, 9]: 72 µM | EC50 [3, 10]: 63 µM | EC50 [4, 11]: 200 µM

COc1cc(CC/C=C/C(=O)CCc2ccc(OC(C)=O)c(OC)c2)ccc1OC(C)=O
EC50 [1, 8]: 0.052 µM | EC50 [5]: 0.042 µM | EC50 [6]: 0.021 µM | EC50 [2, 9]: 7.8 µM | EC50 [3, 10]: 35 µM | EC50 [4, 11]: 30 µM

COc1ccc(/C=C/C(=O)CC(=O)/C=C/c2ccc(O)cc2)cc1
EC50 [1, 8]: 8.9 µM | EC50 [5]: 8.8 µM | EC50 [6]: 2.9 µM | EC50 [2, 9]: 87 µM | EC50 [3, 10]: 32 µM | EC50 [4, 11]: 400 µM

COc1cc(CCCCC(=O)CCc2ccc(O)c(OC)c2)ccc1O
EC50 [1, 8]: 32 µM | EC50 [5]: 28 µM | EC50 [6]: 27 µM | EC50 [2, 9]: 37 µM | EC50 [3, 10]: > 50 µM | EC50 [4, 11]: 140 µM

O=C(CCc1ccc(O)cc1)CC(=O)CCc1ccc(O)cc1 [LETESTUIANIN C]
EC50 [1, 8]: 2.5 µM | EC50 [5]: 4 µM | EC50 [6]: 5.1 µM | EC50 [2, 9]: 80 µM | EC50 [3, 10]: 64 µM | EC50 [4, 11]: 350 µM

— ChEMBL document CHEMBL1154833, “Curcuminoid analogs with potent activity against Trypanosoma and Leishmania species” (Eur J Med Chem, 2010)
